Data from ChEMBL document CHEMBL4513216, “Probing the Open Global Health Chemical Diversity Library for Multistage-Active Starting Points for Next-Generation Antimalarials” (ACS Infect Dis, 2020).

Assay: Toxicity liver stage against HepG2, at 10uM
Format: cell-based
Parameters: test concentration 10 uM, cell line HepG2-A16-CD81EGFP
Settings: human, HepG2-A16-CD81EGFP cells; read-out: INHIBITION
Method in brief: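 Uninfected HepG2-A16-CD81EGFP cells, 3 × 10^3 per well, 1536-well, plated on prespotted compound at 10 μM final, parasite-free screening media added to match infected plates; puromycin 10 μM positive, DMSO 0.5% negative; run in parallel with 48 h PbLuc assay at 37 °C, 5% CO2; viability by CellTiter-Glo luminescence, normalized to controls.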

Structure (SMILES) | cytotoxicity at 10 µM
CN(CCn1cccn1)C1CCCN(Cc2noc(C3CC3)n2)C1 (centres undefined) | 15%
Cc1nsc(NC2CCOC3(CCCCC3)C2)n1 (centres undefined) | 5%
CC(=O)N1CCC(Cc2ccc(-c3ccnn3C)nc2)CC1 | 2.74%
COc1ccccc1CC1CCCN(C(=O)c2nccnc2N)C1 (centres undefined) | 5.79%
Cc1ccc(-n2cccn2)cc1S(=O)(=O)N1C[C@H](C2CC2)[C@@H](N)C1 | 0.479%
O=C(c1cccnc1)N1CCOC(Cc2ccccc2Cl)C1 (centres undefined) | 2.12%
COc1ccc(CN2C[C@@H](O)[C@](O)(CNC(=O)c3ccccn3)C2)cc1 | 8.46%
CNS(=O)(=O)c1ccc(C(=O)NCCNc2ncccn2)cc1 | -5.95%
O=S(=O)(Cc1cc(-c2ccccc2)no1)CC1CCCO1 (centres undefined) | 4.7%
Cc1nccc(NCc2cncc3c2CCN(CCN(C)C)C3)n1 | -104%
COc1ccccc1CN1C[C@@H]2COC[C@]2(COc2cccnc2)C1 | 6.24%
Cc1ccc(CN2CCC3(CCCN3S(C)(=O)=O)CC2)s1 | -113%
CC(C)C(CNC(=O)CCn1cncn1)N1CCc2ccccc2C1 (centres undefined) | -162%
CCc1nccn1CCC(=O)N1CCOC(c2ccc(F)cc2)C1 (centres undefined) | -12.5%
CN(C)S(=O)(=O)N1CCOCC1CC(=O)NCCOc1ccccc1 (centres undefined) | 2.38%
Cc1ccc(CC(=O)N2CCCC(c3nccs3)C2)cn1 (centres undefined) | -2.01%
CN1CCN2C(=O)N(c3ccccc3)C[C@H]2C1 | 3.7%
O=C(C1CC1)N1CCC2(CCCN2Cc2ccc(F)cc2)CC1 | 3.35%
COc1ccccc1CC1CCN(C(=O)CCc2ccccn2)CC1 | -3.2%
COc1ccccc1C1CCN(C(=O)CN2C(=O)OC(C)(C)C2=O)CC1 | 8.12%
CC(C)Cc1cc(NC(=O)c2cccnc2)n(C)n1 | -7.09%
CCCNC(=O)c1ccc(S(=O)(=O)NCC2(COC)CCCC2)cc1 | -31.2%

Structure (SMILES) | cytotoxicity at 10 µM
COCC1CCCN(CCCc2cccc(OC)c2)C1 (centres undefined) | 2.41%
O=C(c1ccsc1)N1CC[C@@H](N2CCOCC2)[C@@H]1Cc1ccccc1 | -71.8%
CN(CCCc1cc(-c2ccccc2)n[nH]1)C(=O)CCCn1cncn1 | -147%
CC1CN(C)CCN1C(=O)c1ccn(-c2cccc(F)c2)n1 (centres undefined) | -1.87%
c1c(CN2CCCCC2)nc2n1CCNC2 | 3.91%
COCc1nc2nc(O)c3c(n2n1)NC(=O)CC3c1ccc(SC)cc1 (centres undefined) | 1.22%
Cc1cc(N(C)C)cc(C2CCN(S(=O)(=O)c3cccnc3)C2)n1 (centres undefined) | 4.26%
Fc1cccc2ncnc(NCCCc3ccncc3)c12 | 7.02%
O=C(O)c1cnc(N2CCCC2)nc1COc1ccccc1 | 0.924%
Cc1nc(C(=O)N(C)[C@@H]2CCC[C@@H](Oc3ccccc3)[C@@H]2O)co1 | -22.6%
O=C(NCCC(=O)N1CCCC1)c1nn(-c2ccccc2F)cc1O | -13.9%
CN(Cc1ccncc1)C(CO)c1cccc(Br)c1 (centres undefined) | 15.4%
Cc1cnn(CC2CCCCN2C(=O)c2ccnc(N(C)C)c2)c1 (centres undefined) | 3.3%
Cc1noc(CN2CC=C(c3c[nH]c4ncccc34)CC2)n1 | 44.7%
O=C(N[C@@H]1CCC[C@@H](N2CCOCC2)[C@@H]1O)c1ncccn1 | -25.9%
Cc1cccc(CN(C)Cc2nc3c(cnn3C)c(=O)[nH]2)c1 | -8.08%
Cc1ccc(CN2C[C@H]3C[C@H](C(=O)NCC4CC4)N(C)[C@H]3C2)o1 | -3.13%
O=C(NCc1ccc(Br)c(F)c1)Nc1cn[nH]c1 | -6.62%
CCC(CC)NC(=O)c1nc2n(n1)-c1ccccc1S(=O)(=O)N2 | 8.3%
Cc1nnc(C(C)N2CCN(Cc3ccc(C#N)cc3)CC2)o1 (centres undefined) | -12.2%
CN1[C@H](CN2CCCC2)C[C@@H]2CN(C(=O)c3ccsc3)CC[C@@H]21 | 0.847%
Cn1cncc1-c1nnc([C@H]2CCN(Cc3ccc(F)c(F)c3)C2)o1 | 3.04%

Structure (SMILES) | cytotoxicity at 10 µM
COc1ccc(CC(=O)NC(C)c2nc3cccnc3n2C(C)C)cc1 (centres undefined) | -11.7%
Cn1c(Cn2cccn2)nnc1C1CCCN(c2ccncc2F)C1 (centres undefined) | -0.773%
COCCN1CCC(CNC(=O)c2cc(Cl)c[nH]2)CC1 | 5.2%
O=C(c1ccoc1)N1C[C@H]2CC[C@@]3(N=C(c4ccccc4)NC3=O)[C@H]2C1 | 6.79%
Cc1sc2nc(C(F)(F)F)nc(N3CCN(S(C)(=O)=O)CC3)c2c1C | -8.07%
Cc1nc2c(c(NCCN3CCOCC3)n1)CCN(C)C2 | 4.09%
Cc1cnc(CN(C)C2CCN(CCn3cc(C#N)cn3)C2)o1 (centres undefined) | -5.45%
CCCn1ncc(CN2C[C@@H]3CCCN3C[C@@H]2Cc2ccccc2)c1C | -8.16%
Cc1ncc2c(n1)CN(Cc1nnc(-c3ccccc3)o1)CC2 | -9.77%
COc1ncccc1NC(=O)N1CCC(CN2CCOCC2)CC1 | -6.78%
CCn1ncnc1C1CC(=O)NCc2nc3ccccn3c21 (centres undefined) | -12.2%
Cc1occc1C(=O)N1C[C@@H](C(=O)N2CCCCO2)C[C@H]2OCC[C@H]21 | 12.1%
CCc1cccc(NC(=O)NC2CCc3nc(C)nn3C2)c1 (centres undefined) | -12.5%
COCC(=O)N1CC[C@]2(O)CCN(Cc3cccnc3OC)C[C@@H]2C1 | 8.72%
COCC(=O)N1CCC2(COCc3cnc(NCc4ccco4)nc32)C1 (centres undefined) | -1.75%
CN1CCN(C2CCN(c3ccnc(-c4ccccc4)n3)CC2)C1=O | 59.7%
CN1C[C@H]2CN(Cc3cccc(OC(F)(F)F)c3)CCN2C1=O | 4.85%
O=C(NCCCc1nc(=O)[nH][nH]1)Nc1cccc(F)c1 | -51.1%
OCCN1CCC(CNCc2ccc(Br)cc2)CC1 | -8.29%
CC(C)c1noc(CN2CCN(C(=O)c3cccnc3O)CC2)n1 | -9.86%
CCn1cc(S(=O)(=O)NCC2(N3CCOCC3)CCCCC2)c(C)n1 | -27.5%
CC(C)N(C(=O)c1csc(-c2ccoc2)n1)C1CCOCC1 | -1.18%

Structure (SMILES) | cytotoxicity at 10 µM
Cc1noc(NS(=O)(=O)c2ccc(Cl)s2)c1C | 5.3%
CC(C)Oc1ccccc1CNC(=O)N1CCC(n2cncn2)CC1 | 2.38%
CCSc1ccc(C(=O)N2CCC3(CC2)[C@H](O)C[C@@H]3O)s1 | 1.34%
O=C(c1cccs1)N1CCC(n2nc(-c3ccco3)ccc2=O)CC1 | -6.62%
CC(=O)N1CC(=O)N(c2ccsc2)CC12CCN(Cc1ccoc1)C2 (centres undefined) | 5.56%
O=C(CCCNc1ncccn1)N1CCCC(n2cccn2)C1 (centres undefined) | 7.34%
CCC(CC)n1nc(C)cc1NC(=O)C1CCCO1 (centres undefined) | -0.951%
Cc1cc(C2CCCN(C(=O)c3ccc(Cl)o3)C2)n[nH]1 (centres undefined) | -5.02%
O=C1CO[C@H](c2ccc(NS(=O)(=O)Cc3ccccc3)cc2)[C@@H](CO)N1 | 40.8%
CCCn1cc(C(=O)NCC(=O)NC2CC2)c(C)n1 | -3.91%
CS(=O)(=O)N1Cc2ccccc2CC2(CCN(Cc3ccccc3)C2)C1 (centres undefined) | 7.38%
CCOc1ccccc1CN(CC)Cc1ccc(S(C)(=O)=O)cc1 | -4.6%
NC(=O)C1CCN(C(=O)NC(Cc2ccccc2)C(F)(F)F)CC1 (centres undefined) | -7.72%
Cc1oncc1C(=O)N1C[C@H]2CCCC(N(C)Cc3cccs3)[C@H]2C1 (some centres undefined) | 18.8%
CN(Cc1ccccc1F)C(=O)CS(=O)(=O)Cc1ccc(Cl)c(Cl)c1 | 3.2%
CC(=O)N1CC(Cc2nccc3ccn(C)c23)C1 | 0.668%
O=C1NC2(CCNCC2)CC1c1cccnc1 (centres undefined) | 1.77%
NC(=O)C1CCN(C(=O)c2ccc(OCc3cscn3)cc2)CC1 | -10.6%
CN(C)Cc1cnn(-c2ccccc2C(=O)N(C)Cc2ccccc2)c1 | -6.54%
Cc1ccc(CN2C[C@@H]3COC[C@H](NS(C)(=O)=O)[C@@H]3C2)s1 | 0.354%
CCN(CC1COc2ccccc2O1)C(=O)NCCCn1cncn1 (centres undefined) | -9.27%
O=C(CCc1nccs1)N1CCCC(n2cccn2)C1 (centres undefined) | -14.4%

Structure (SMILES) | cytotoxicity at 10 µM
NCc1cc(NCC(c2ccccn2)N2CCOCC2)ncn1 (centres undefined) | -47.5%
CNC(=O)C1CCCN(C(=O)C2CCC2)C1 (centres undefined) | -4.47%
O=C(NCc1cccnc1N1CCCC(O)C1)c1ccsc1 (centres undefined) | 14.3%
COCCNC(=O)C(C)N1CCN(C)CC1 (centres undefined) | -1.21%
c1cnn(Cc2nnc3n2CCCN(CC2CCOCC2)C3)c1 | 2.6%
CC(C)Sc1nnc(CCNC(=O)OC(C)(C)C)o1 | 14.3%
O=C(C1CC1)N1CC[C@H]2[C@@H]1CCC(=O)N2c1ccccc1 | 10.8%
CN1C(=O)CC(c2ccccc2)C12CCN(CC1CC1)CC2 (centres undefined) | -1.95%
CN(C)c1cc2c(nn1)CCN(C(=O)C1CCCc3ccccc31)C2 (centres undefined) | -8.57%
Cc1ncc(CNCC2CCCN2c2cccnn2)s1 (centres undefined) | 1.97%
Cc1cc(CN2C[C@@H]3CN(Cc4ccsc4)CCO[C@@H]3C2)no1 | -139%
COCC1CN(C(=O)Cc2ccsc2)Cc2c1cnn2C (centres undefined) | -67%
Cc1cnn(CC2CCCN2C(=O)c2ccc(OC(C)C)nc2)c1 (centres undefined) | -6.13%
Cc1ccc(CC2COCCN(Cc3ccccc3)C2)nc1 (centres undefined) | 8.3%
Cn1nccc1C(=O)N1CCN(C(=O)C2CC2)[C@@H]2CS(=O)(=O)C[C@@H]21 | 3.11%
CC(=O)N1CCC2(CCCN(C(=O)CCN3CCCCC3)C2)C1 (centres undefined) | 0.906%
c1ccc(CCN2CCOC(CNc3cccnn3)C2)nc1 (centres undefined) | -1.56%
Cn1cc(NC(=O)Cn2cc(-c3ccccc3)ncc2=O)cn1 | -3.43%
Cc1nc(CN(C)CC2CCCN(CCc3ccc(Cl)cc3)C2)no1 (centres undefined) | 8.15%
CNC(=O)c1ccc(CN(C)C(=O)Nc2nnc(C(C)C)s2)cc1 | -14%
Cc1ccc2c(c1)OC(C)(C)CC2NC(=O)C1CCN(S(C)(=O)=O)CC1 (centres undefined) | 1.93%
